In brackets after ≈: the same amount, converted by molar mass. Values belong to the molecule of their own block, whether it stands above or below them.
What was measured:
[1] = tested on: Jurkat; assay: Growth inhibition of human Jurkat cells at 50 ug/mL; assay type: functional
[2] = tested on: Jurkat; assay: Cytotoxicity against human Jurkat cells in presence and relative to TRAIL; assay type: functional, cell-based
Method in brief: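 Jurkat cell proliferation test run with each isolate in combination with TRAIL, to measure enhancement of TRAIL cytotoxicity; values expressed relative to the cell proliferation rate at 0.125.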

[3] = tested on: Jurkat; assay: Growth inhibition of human Jurkat cells; assay type: functional, cell-based
[4] = tested on: Jurkat; assay: Cytotoxicity against human Jurkat cells in presence and relative to TRAIL at 50 ug/mL; assay type: functional
Method in brief: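 Proliferation assay in Jurkat cells exposed to each isolated alkaloid together with TRAIL. Results are expressed relative to the cell proliferation rate at […].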

Structure (SMILES): CO[C@H]1C=CC2=CC(=O)N3CCc4cc5c(cc4[C@]23C1)OCO5
- inhibition at 50 µg/mL [1]: 37%
- IC50 [2]: 22 µg/mL (≈ 70.7 µM)
- IC50 [3]: > 50 µg/mL

- IC50 [3]: > 50 µg/mL
Structure (SMILES): COc1cc2c(cc1O)CC[N+]1([O-])CC=C3C=C[C@H](OC)C[C@]321 (stereo not given in full)
- inhibition at 50 µg/mL [1]: 2.4%
- inhibition at 50 µg/mL [4]: 18.9%
- IC50 [2]: > 50 µg/mL

- IC50 [3]: 30 µg/mL (≈ 111 µM)
Structure (SMILES): O=c1cc(-c2ccc(O)cc2)oc2cc(O)cc(O)c12 [APIGENIN]
- IC50 [2]: 6.7 µg/mL (≈ 24.8 µM)

Structure (SMILES): COC(=O)c1cc2c(cn1)CCN1CC=C3C=C[C@H](OC)C[C@]321 [ERYMELANTHINE]
- inhibition at 50 µg/mL [1]: 1.1%
- inhibition at 50 µg/mL [4]: 24.2%
- IC50 [2]: > 50 µg/mL
- IC50 [3]: > 50 µg/mL

Structure (SMILES): COc1cc2c(cc1O)CCN1CC=C3C=C[C@H](OC)C[C@]321 [ERYSODINE]
- IC50 [2]: 4.9 µg/mL (≈ 16.4 µM)
- IC50 [3]: 10.8 µg/mL (≈ 36.1 µM)

Structure (SMILES): COc1cc2c(cc1OC)[C@]13C[C@@H](OC)C=CC1=CCN3CC2 [ERYSOTRINE]
- inhibition at 50 µg/mL [1]: 45%
- IC50 [2]: 7.2 µg/mL (≈ 23 µM)
- IC50 [3]: > 50 µg/mL

Structure (SMILES): COc1cc2c(cc1O)[C@]13C[C@@H](OC)C=CC1=CCN3CC2 [ERYSOVINE]
- IC50 [2]: 14.2 µg/mL (≈ 47.4 µM)
- IC50 [3]: 24 µg/mL (≈ 80.2 µM)

Structure (SMILES): CO[C@H]1C=CC2=CCN3CCc4cc5c(cc4[C@]23C1)OCO5 [ERYTHRALINE]
- IC50 [2]: 5 µg/mL (≈ 16.8 µM)
- IC50 [3]: 23 µg/mL (≈ 77.3 µM)

- IC50 [3]: > 50 µg/mL
Structure (SMILES): COc1cc2c(cc1O[C@@H]1O[C@H](CO)[C@@H](O)[C@H](O)[C@H]1O)CCN1CC=C3C=C[C@H](OC)C[C@]321 [GRYCOERYSODINE]
- inhibition at 50 µg/mL [1]: 4.7%
- IC50 [2]: 44 µg/mL (≈ 95.3 µM)

- IC50 [3]: > 50 µg/mL
Structure (SMILES): C[N+](C)(C)[C@H](Cc1c[nH]c2ccccc12)C(=O)[O-] [HYPAPHORINE]
- inhibition at 50 µg/mL [1]: 5.8%
- inhibition at 50 µg/mL [4]: 20%
- IC50 [2]: > 50 µg/mL

- IC50 [3]: 0.0031 µg/mL (≈ 0.00376 µM)
Structure (SMILES): CC[C@]1(O)C[C@H]2CN(CCc3c([nH]c4ccccc34)[C@@](C(=O)OC)(c3cc4c(cc3OC)N(C=O)[C@H]3[C@@](O)(C(=O)OC)[C@H](OC(C)=O)[C@]5(CC)C=CCN6CC[C@]43[C@@H]65)C2)C1 [VINCRISTINE]

Reference: ChEMBL document CHEMBL1139285, “TRAIL-enhancing activity of Erythrinan alkaloids from Erythrina velutina” (Bioorg Med Chem Lett, 2009)
